Measured values pooled from the literature.
Compare with care: the assays were run in different laboratories.
Target: Serine/threonine-protein kinase ICK (CILK1, Homo sapiens, UniProt Q9UPZ9)
One construct used (Q9UPZ9 1-632): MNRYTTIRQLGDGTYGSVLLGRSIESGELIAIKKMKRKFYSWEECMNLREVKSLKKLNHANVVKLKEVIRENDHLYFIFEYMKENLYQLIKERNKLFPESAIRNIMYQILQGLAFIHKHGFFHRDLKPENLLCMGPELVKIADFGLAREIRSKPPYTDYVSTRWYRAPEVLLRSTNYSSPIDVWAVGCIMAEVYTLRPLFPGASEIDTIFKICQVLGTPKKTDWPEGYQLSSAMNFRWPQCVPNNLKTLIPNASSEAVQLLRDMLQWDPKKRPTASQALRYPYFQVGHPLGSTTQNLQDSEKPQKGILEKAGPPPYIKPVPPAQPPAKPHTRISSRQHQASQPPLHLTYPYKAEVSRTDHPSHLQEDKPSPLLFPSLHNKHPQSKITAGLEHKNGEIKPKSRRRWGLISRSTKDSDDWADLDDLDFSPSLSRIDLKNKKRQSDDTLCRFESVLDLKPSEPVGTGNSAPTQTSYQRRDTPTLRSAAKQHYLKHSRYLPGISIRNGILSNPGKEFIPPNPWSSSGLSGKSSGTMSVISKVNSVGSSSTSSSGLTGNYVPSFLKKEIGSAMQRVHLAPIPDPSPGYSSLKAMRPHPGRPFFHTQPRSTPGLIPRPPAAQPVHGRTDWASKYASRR

With `Cc1cnn2ncc(-c3ccnc(N(C)C)n3)c2c1` the remaining binding was 82% (binding; 1 µM).
With `O=C(NCC1CCOCC1)c1n[nH]cc1NC(=O)c1c(F)cccc1F` the remaining binding was 5.7% (binding; competition with immobilised ligand; 1 µM).
`CS(=O)(=O)NCC[C@H](NC(=O)c1cncc2c1cnn2-c1ccc(F)cc1)c1ccnc(S(C)(=O)=O)c1` gave a remaining binding of 100% (binding; competition with immobilised ligand; 1 µM).
`CN(C)c1nccc(-c2cnc3ncccn23)n1` has a remaining binding of 81% (binding; 1 µM).
`O=C(NCCCN1CCOCC1)c1ccc(Nc2ncc(Cl)c(-c3ccc(Cl)s3)n2)cc1` gave a remaining binding of 62% (binding; competition with immobilised ligand; 1 µM).
`CN(C)c1nccc(-c2cnn3ncccc23)n1` has a remaining binding of 91% (binding; 1 µM).
The remaining binding of `CCN1CCN(Cc2ccc(C(=O)Nc3ccc(C)c(Oc4ccc5c(c4)CC(=O)N5)c3)cc2C(F)(F)F)CC1` is reported as 100% (binding; competition with immobilised ligand; 1 µM).
`CC1CCCN1c1nccc(-c2cnn3ncccc23)n1` (stereo not drawn) gave a remaining binding of 100% (binding; 1 µM).
`Nc1cnc(N2CCc3cc(S(=O)(=O)Nc4c(F)cc(Cl)cc4F)cc(N4CCCC4=O)c32)nc1` gave a remaining binding of 80% (cell-free assay; competition with immobilised ligand; 1 µM).
With `C=CC(=O)N1CCC(C(=O)NCC(=O)N2CCN(c3nc(-c4cnc(N)nc4C(F)F)nc(N4CCOCC4)n3)CC2)CC1` the remaining binding was 95% (binding; competition with immobilised ligand; 1 µM).
`COc1ncc2cc3ccccc3nc2c1C#N` has a remaining binding of 90% (binding; competition with immobilised ligand; 5 µM).
For `O=C(c1ccc(Nc2nccc(-c3cc4ccccc4s3)n2)cc1)N1CCC(N2CCCC2)CC1`, the remaining binding was 74% (binding; competition with immobilised ligand; 1 µM).
`Cc1c(NC(=O)c2cc(C(N)=O)nc3cc(F)ccc23)c(C(F)(F)F)nn1Cc1ccc(C(C)(C)C)cc1` gave a remaining binding of 61% (cell-free assay; competition with immobilised ligand; 1 µM).
`C[C@H]1CCN(c2nccc(-c3cnn4ncccc34)n2)C1` gave a remaining binding of 64% (binding; 1 µM).
With `FC(F)(F)Oc1cccc(-c2cnc3ccc(-c4ccncc4)nn23)c1` the remaining binding was 4.5% (cell-free assay; competition with immobilised ligand; 5 µM).
For `COc1cccc(CNC(=O)c2nc3scc(COCc4ccc(C(=O)O)cc4)c3c(=O)[nH]2)c1`, the remaining binding was 66.1% (cell-free assay; competition with immobilised ligand; 1 µM).
The remaining binding of `O=C(c1ccc(Nc2ncc(Cl)c(-c3cc4ccccc4s3)n2)cc1)N1CCC(N2CCCC2)CC1` is reported as 57% (binding; competition with immobilised ligand; 1 µM).
With `CNCc1ccccc1-c1csc([C@H](C)Nc2nc(C)nc3cc(OC)c(OC)cc23)c1` the remaining binding was 86% (cell-free assay; competition with immobilised ligand; 1 µM).
The remaining binding of `CNC(=O)[C@@H]1CC[C@@H](n2c(-c3ccc4cnccc4c3)nc3ccc(C(=O)NCc4cccc(C(N)=O)c4)cc32)C1` is reported as 100% (binding; competition with immobilised ligand; 1 µM).
With `CN(C)C(=O)Cn1cc(-c2nc([C@@](C)(c3ccc(-c4cnc(N)nc4)cc3)C3CC3)no2)cn1` the remaining binding was 100% (binding; competition with immobilised ligand; 1 µM).
`COc1ccnn2ncc(-c3ccnc(N(C)C)n3)c12` gave a remaining binding of 74% (binding; 1 µM).
